Hits are enriched below; roughly 2.8% of the tested compounds scored in any of these assays.
Measles CPE: protection of cells from measles virus; Measles virus-infected cells, CPE protection, absorbance; protection (pct of control), % at 4 µM; 140,000 tested, 1.5% active; in the data active = protection mostly above about 24%, no sharp cut-off; inactive = mostly below about 26%
NPY Y2 blocker: antagonists of human neuropeptide Y receptor Y2 | P49146 | NPY-Y2 expressing cells, antagonist mode | inhibition, % at 2.7 µM | 140,000 tested, 0.99% active | AID 793; in the data active = inhibition above about 17%;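 note: 0% = vehicle with agonist challenge and 100% = reference antagonist with challenge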
NPY-Y1 antag: NPY-Y1 (human) receptor antagonism | HEK293-CNG Y1 cells, membrane potential fluorescence; NPY at EC95, then isoproterenol | P25929 | inhibition, % at 3.6 µM | AID 1040 | 200,000 tested, 1% active;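 active = inhibition above the campaign mean inhibition of all tested compounds plus 3 SD, cut at about 20% in these data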;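 note: 0% = DMSO wells given NPY plus isoproterenol and 100% = isoproterenol alone without NPY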
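Assay system: HEK293 Y1/CNG channel cell line; Doses: single compound dose of 3.6 µM, 0.4% DMSO; Timing: dye 3 h, compound 60 min room temperature, stimulation 45 min; Technique: Membrane-potential fluorescent dye readout; Measure: % inhibition of NPY effect.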
NPY-Y1 PAM-ag: potentiators or agonists of human neuropeptide Y receptor Y1. P25929. NPY-Y1 expressing cells, potentiator/agonist activation. activation, % at 3.6 µM. 220,000 tested, 0.37% active; in the data active = activation above about 33%, passing the limit was not always enough;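 note: cells stimulated with NPY at EC10 then isoproterenol at EC100; 0% = low agonist plus stimulus and 100% = saturating agonist plus stimulus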
NPY-Y2 PAM-ag: potentiators or agonists of human neuropeptide Y receptor Y2; P49146; cells expressing NPY-Y2, potentiator/agonist read-out; activation, % at 3.6 µM; 220,000 tested, 0.45% active; AID 1359; in the data active = activation above about 27%;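 note: cells stimulated with NPY near EC25 plus isoproterenol at EC100; 0% = vehicle plus submaximal agonist and 100% = vehicle plus saturating agonist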
Rad51 HR inh: blocks human Rad51 in homologous recombination; Q06609; hRad51 DNA strand exchange, fluorescence dequenching; inhibition, % at 10 µM; 200,000 tested, 0.085% active; AID 1385;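 active = inhibition above 40% at the single screening dose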;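 note: 0% = DMSO control wells and 100% = blanks with heterologous ssDNA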
Target sequence (Q06609 whole entry, looked up): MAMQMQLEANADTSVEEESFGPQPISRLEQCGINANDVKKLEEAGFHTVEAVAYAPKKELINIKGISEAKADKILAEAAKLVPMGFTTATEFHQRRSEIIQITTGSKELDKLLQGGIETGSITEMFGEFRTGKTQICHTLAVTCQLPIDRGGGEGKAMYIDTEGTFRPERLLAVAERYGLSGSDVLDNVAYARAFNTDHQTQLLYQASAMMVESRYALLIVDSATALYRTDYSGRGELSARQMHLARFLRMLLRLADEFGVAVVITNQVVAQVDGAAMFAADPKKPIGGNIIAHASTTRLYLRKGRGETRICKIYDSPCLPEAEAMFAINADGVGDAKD
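Assay system: Human Rad51 nucleoprotein filaments preassembled on unlabelled ssDNA | Reagent: Donor/quencher-labelled 47-bp dsDNA substrate | Doses: One concentration, 10 µM final | Times: 37 °C 15-min filament assembly, 30-min compound preincubation, 15-min exchange | Technique: Fluorescein emission 520 nm, excitation 485 nm | Benchmarks: Plate control and blank wells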
* marks the source's active call; other numbers are inactive results; . = no result shown.

SMILES	Measles CPE	NPY Y2 blocker	NPY-Y1 antag	NPY-Y1 PAM-ag	NPY-Y2 PAM-ag	Rad51 HR inh
CCn1ncc(/C=C2/CC3C4CC=C5CC(O)CCC5(C)C4CCC3(C)C2=O)c1C (stereo not given)	.	1	-1	-17	8	.
Cc1c(CCN)ccc2c1[nH]c1ccccc12	.	.	.	-1	-9	-20
CC(=O)OC1N=C(c2ccccc2Cl)c2cc(Br)ccc2N(C)C1=O (stereo not given)	.	.	.	14	19	.
CC[N+](C)(CC)CCCOC(=O)C(O)(c1ccccc1)C1CCCCC1 (stereo not given)	32*	4	-7	14	-10	0
COc1ccc(Cc2nccc3cc(OC)c(OC)cc23)cc1OC	22	20*	22*	-54	-20	3
Cc1nn(C)c(C)c1/C=C1/CC2C3CC=C4CC(O)CCC4(C)C3CCC2(C)C1=O (stereo not given)	5	47*	26*	-45	-20	-7
CC(=O)N1N=C2C3CCN(CC3)C2C1c1cccc2ccccc12 (stereo not given)	8	-1	1	9	0	-1
CCC(CC)NC1CCCCC1OC (stereo not given)	26*	1	3	1	4	3
COC(=O)C1=C(c2ccccc2)C[C@@H]2CC[C@H]1N2C(=O)N1CCC(C)CC1	.	.	.	.	.	5
O=P(NC(c1ccccc1)c1ccccc1)(Oc1ccccc1)Oc1ccccc1	23	38*	21*	-15	-18	-10
O=C(NCc1ccc(C(=O)N2CCC3(CC2)OCCO3)cc1)c1cccc(Br)c1	26*	-1	0	3	8	3
CN(C)CCN=Cc1c(O)n(CCC2=CCCCC2)c(=O)[nH]c1=O	33*	2	1	-1	14	0
Cc1sc2c(c1C)C(c1ccc(C(C)(C)C)cc1)=NCC(=O)N2CC(=O)Nc1nccs1	54*	5	-3	-13	7	-4
CCCNC1=C(C)C(=O)C2=C(C1=O)C(COC(N)=O)[C@]1(OC)C3NC3CN21 (stereo not given in full)	.	.	.	-13	-12	-7
O=C1/C(=C\c2ccccc2)C2OCC=C3CN4CCC56c7ccccc7N1C5C2C3CC46 (stereo not given)	.	.	.	-8	2	16
COC1CCCCC1NCCc1ccccc1 (stereo not given)	.	.	0	10	6	-4
NC(=O)CN1CC(c2ccccc2)CC1=O (stereo not given)	39*	1	2	16	5	4
CS(=O)(=O)NCc1nnc2n1-c1ccc(Cl)cc1C(c1ccccc1)=NC2	28*	2	4	15	10	-3
C[C@H]1CCC[C@H](O)CCCCCc2cc(O)cc(O)c2C(=O)O1	26	0	2	12	10	2
O=C(CN1CCCCC1)c1ccc(F)cc1	.	.	.	15	11	-9
CCN(CC)CCOC(=O)c1ccc(N=Cc2c(O)[nH]c(=O)[nH]c2=O)cc1	60*	-2	2	0	-5	-37
O=C(C1CCN(S(=O)(=O)c2ccccc2)CC1)N1CCC2(CC1)OCCO2	8	1	-5	-6	-11	-3
CN(C(=O)Oc1ccc(Cl)c2cccnc12)c1ccccc1	31*	2	3	9	12	3
Cc1ccc2nc3c(cc2c1)CC1(C(=O)N(C)C(=O)N(C)C1=O)C1CCCCN31 (stereo not given)	34*	0	1	32	10	-7
CN1CC=C2C(C#N)=C(N)C(C#N)(C#N)C(c3ccncc3)C2C1 (stereo not given)	45*	1	-1	-14	8	-27
SMILES	Measles CPE	NPY Y2 blocker	NPY-Y1 antag	NPY-Y1 PAM-ag	NPY-Y2 PAM-ag	Rad51 HR inh
Cc1sc2c(c1C)C(c1cccs1)=NCC(=O)N2CC(=O)NCc1cccs1	2	1	-2	2	9	-8
CN(C(=O)Oc1cccc2cccnc12)c1ccccc1	18	1	5	13	-2	-12
COc1ccccc1CCNC1CCC(C(C)(C)C)CC1 (stereo not given)	22	30*	29*	-56	11	-3
C[C@H]1CCC[C@@H](O)CCC/C=C/c2cc(O)cc(O)c2C(=O)O1	117*	2	-1	-15	-9	1
COC(=O)C1=C(c2ccccc2)C[C@@H]2CC[C@H]1N2C(=O)NCCCOC(C)C	.	.	.	.	.	-5
CCCCN1C(=O)NC(=O)/C(=C/c2cnc(SC)nc2)C1=O	51*	0	-1	-1	1	-5
CC(=NCCN1CCCCC1)c1c(O)[nH]c(=O)[nH]c1=O	1	3	3	-3	13	-1
C[C@@H]1C(=O)O[C@@H]2[C@H](O)C34[C@@H]5OC(=O)C3(O[C@H]3OC(=O)[C@H](O)C34[C@H](C(C)(C)C)[C@H]5O)[C@@]12O (stereo not given in full)	20*	2	-2	0	0	7
O=C1C(=O)c2ccccc2-c2ccccc21	0	40*	39*	-96	-65	3
CC(=O)N(C1=NCCCS1)c1ccccc1Cl	.	.	2	2	-4	1
CC(Cl)(Cl)/C(=N/P(=S)(N1CCOCC1)N1CCOCC1)N1CCOCC1	.	.	.	10	2	.
COc1ccc(CCNCc2ccc(C)s2)cc1OC	.	.	4	-20	-15	11
C=C(C)[C@H]1CN[C@H](C(=O)O)[C@H]1CC(=O)O	.	.	.	.	.	3
C[C@H]1C/C=C/[C@H]2[C@H](O)[C@H](C)[C@@](C)(O)[C@H]3[C@H](Cc4ccccc4)NC(=O)[C@]32[C@H](O)/C=C/[C@](C)(O)C1	.	.	.	.	.	0
O=C(c1ccccc1)C(CN1CCCC1)c1ccccc1 (stereo not given)	22*	2	1	-5	2	.
O=P(O)(O)C12CC3CC(CC(C3)C1)C2	13	-3	2	-16	-8	-2
C1=C(CCNCc2ccccc2)CCCC1	35*	5	0	-4	-13	0
CCc1nc(N2CCNCC2)c(C#N)c2c1CSC(C)(C)C2	3	3	-12	92*	89*	.
C=C1[C@@H](C)[C@H]2[C@H](Cc3ccccc3)NC(=O)[C@]23OC(=O)/C=C/[C@H](O)CCC[C@@H](C)C/C=C/[C@H]3[C@@H]1O	.	.	21*	19	30	-4
CCS(=O)(=O)NCc1nnc2n1-c1ccc(Cl)cc1C(c1ccccc1)=NC2	6	0	-2	-23	-4	1
Fc1ccc(CNCCc2ccccc2)cc1	.	.	3	-6	-4	5
CCN(CC)C(=O)N[C@H]1C[C@@H]2c3cccc4[nH]cc(c34)C[C@H]2N(C)C1	20	0	-11	84*	72*	-3
CCOC(C(=O)OCCC[N+](C)(CC)CC)(c1ccccc1)c1ccccc1	11	-1	8	0	-9	-6

Screening results from PubChem.
